Data as given in ChEMBL document CHEMBL1134767, “Structural basis of binding of high-affinity ligands to protein kinase C: prediction of the binding modes through a new molecular dynamics method and evaluation by site-directed mutagenesis” (J Med Chem, 2001).

Assays:
[1] = target: Protein kinase C delta type (Mus musculus, UniProt P28867, F243G); test: Displacement of [3H]PDBu from protein kinase C delta C1b domain mutant (F13G)
Method in brief: (§1)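 PKCδ C1b domain, wild type or sequence-confirmed point mutant, expressed as a GST-fusion protein in E. coli and used purified or as total lysate. Incubated 5 min at 18 °C with [3H]PDBu, […] phosphatidylserine, 1 mM EGTA and varied unlabeled ligand. Protein was precipitated with 35% poly(ethylene glycol) and centrifuged, and supernatant and pellet radioactivity counted. Ki was calculated from final ligand concentrations.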

[2] = target: Protein kinase C delta type (Mus musculus, UniProt P28867, L250G); test: Displacement of [3H]PDBu from protein kinase C delta C1b domain mutant (L20G); method in brief: as §1
[3] = target: Protein kinase C delta type (Mus musculus, UniProt P28867, P241G); test: Displacement of [3H]-PDBu from protein kinase C delta C1b domain mutant (P11G); method in brief: as §1
[4] = target: Protein kinase C delta type (Mus musculus, UniProt P28867, Q257V); test: Displacement of [3H]PDBu from protein kinase C delta C1b domain mutant (Q27V); method in brief: as §1
[5] = target: Protein kinase C delta type (Mus musculus, UniProt P28867, T242G); test: Displacement of [3H]PDBu from protein kinase C delta C1b domain mutant (T12G); method in brief: as §1
[6] = target: Protein kinase C delta type (Mus musculus, UniProt P28867, T8G); test: Displacement of [3H]PDBu from protein kinase C delta C1b domain mutant (T8G); method in brief: as §1
[7] = target: Protein kinase C delta type (Mus musculus, UniProt P28867); test: Displacement of [3H]PDBu from protein kinase C delta C1b domain (Wild type); method in brief: as §1
[8] = target: Protein kinase C delta type (Mus musculus, UniProt P28867, W252G); test: Displacement of [3H]PDBu from protein kinase C delta C1b domain mutant (W22G)
Sequence of Protein kinase C delta type (Mus musculus, UniProt P28867, W252G) (P28867 whole entry W252G, the tested form may be a part): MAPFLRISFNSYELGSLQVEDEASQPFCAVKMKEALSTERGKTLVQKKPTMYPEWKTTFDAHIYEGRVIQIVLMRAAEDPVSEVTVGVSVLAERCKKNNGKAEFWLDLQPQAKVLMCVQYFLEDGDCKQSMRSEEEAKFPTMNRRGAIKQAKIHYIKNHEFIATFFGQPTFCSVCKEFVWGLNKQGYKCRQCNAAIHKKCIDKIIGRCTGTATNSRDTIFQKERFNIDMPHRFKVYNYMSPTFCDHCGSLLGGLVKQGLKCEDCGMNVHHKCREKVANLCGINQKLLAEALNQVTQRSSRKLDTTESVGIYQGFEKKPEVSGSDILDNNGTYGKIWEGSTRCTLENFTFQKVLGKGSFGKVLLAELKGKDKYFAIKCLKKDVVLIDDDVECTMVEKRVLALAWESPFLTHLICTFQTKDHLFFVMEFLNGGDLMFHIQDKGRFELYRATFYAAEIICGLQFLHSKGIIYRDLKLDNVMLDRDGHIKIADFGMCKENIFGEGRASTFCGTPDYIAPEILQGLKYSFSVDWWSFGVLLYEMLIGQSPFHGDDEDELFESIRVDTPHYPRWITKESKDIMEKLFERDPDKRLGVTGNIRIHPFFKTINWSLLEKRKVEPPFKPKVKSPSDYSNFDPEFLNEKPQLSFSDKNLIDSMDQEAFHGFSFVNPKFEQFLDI

Sequence of Protein kinase C delta type (Mus musculus, UniProt P28867, F243G) (P28867 whole entry F243G, the tested form may be a part): as the sequence (P28867 whole entry W252G, the tested form may be a part) above, with F243G, G252W counted along it
Sequence of Protein kinase C delta type (Mus musculus, UniProt P28867, T242G) (P28867 whole entry T242G, the tested form may be a part): as the sequence (P28867 whole entry W252G, the tested form may be a part) above, with T242G, G252W counted along it
Sequence of Protein kinase C delta type (Mus musculus, UniProt P28867, T8G) (P28867 whole entry, looked up, stated change not applied, the tested form may be a part): as the sequence (P28867 whole entry W252G, the tested form may be a part) above, with G252W counted along it
Sequence of Protein kinase C delta type (Mus musculus, UniProt P28867) (P28867 whole entry, the tested form may be a part): as the sequence (P28867 whole entry W252G, the tested form may be a part) above, with G252W counted along it
Sequence of Protein kinase C delta type (Mus musculus, UniProt P28867, L250G) (P28867 whole entry L250G, the tested form may be a part): as the sequence (P28867 whole entry W252G, the tested form may be a part) above, with L250G, G252W counted along it
Sequence of Protein kinase C delta type (Mus musculus, UniProt P28867, Q257V) (P28867 whole entry Q257V, the tested form may be a part): as the sequence (P28867 whole entry W252G, the tested form may be a part) above, with G252W, Q257V counted along it
Sequence of Protein kinase C delta type (Mus musculus, UniProt P28867, P241G) (P28867 whole entry P241G, the tested form may be a part): as the sequence (P28867 whole entry W252G, the tested form may be a part) above, with P241G, G252W counted along it

| SMILES | Ki [1] [nM] | Ki [2] [nM] | Ki [3] [nM] | Ki [4] [nM] | Ki [5] [nM] | Ki [6] [nM] | Ki [7] [nM] | Ki [8] [nM] |
| --- | --- | --- | --- | --- | --- | --- | --- | --- |
| CC1=CC23C(=O)[C@@H](C=C(CO)[C@@H](O)[C@]2(O)[C@H]1OC(=O)c1ccccc1)[C@H]1[C@@H](C[C@H]3C)C1(C)C | 0.15 | 1.08 | 10.8 | 1.41 | 0.72 | 3.14 | 0.13 |  |
| CC(C)[C@H]1C(=O)N[C@H](CO)Cc2c[nH]c3cccc(c23)N1C [INDOLACTUM] | 10.9 | 66.2 | 7080 | 1100 | 25.3 | 658 |  |  |
| C=C(C)[C@@]12OC3(c4ccccc4)O[C@@H]1[C@@H]1C4O[C@]4(CO)[C@@H](O)[C@]4(O)C(=O)C(C)=C[C@H]4[C@@]1(O3)[C@H](C)[C@H]2OC(=O)/C=C/c1ccccc1 (stereo partly drawn) [THYMELEATOXIN] | 7.8 | 11.3 | 417 | 47.1 | 19.1 | 86.6 | 2.71 |  |
| CCCC(=O)O[C@@H]1[C@@H](C)[C@@]2(O)[C@@H](C=C(CO)C[C@]3(O)C(=O)C(C)=C[C@@H]23)[C@@H]2C(C)(C)[C@]12OC(=O)CCC | 0.82 | 6.59 | 210 | 14.2 | 1.24 | 18.4 | 0.351 | 25 |
